Laboratory results published in ChEMBL document CHEMBL1141183, “Development of potent mu-opioid receptor ligands using unique tyrosine analogues of endomorphin-2” (J Med Chem, 2005).
pIC50, pKi: −log10 of the molar value. Active and inactive are the calls of the source. The rule behind the calls is not given here.

Key:
[1] = molecular target: Mu-type opioid receptor (Cavia porcellus, UniProt P97266); assay: In vitro inhibition of opioid receptor mu using isolated guinea pig ileum; assay type: tissue-based
Chain of Mu-type opioid receptor (Cavia porcellus, UniProt P97266) (P97266 whole entry): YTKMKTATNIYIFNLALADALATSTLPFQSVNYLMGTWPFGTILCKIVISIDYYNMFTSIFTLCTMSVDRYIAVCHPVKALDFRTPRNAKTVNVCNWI
In short: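 Myenteric plexus longitudinal muscle strips (2-3 cm) from small intestine of male Hartley guinea pigs, in organ bath with physiological salt buffer, pH 7.5, for μ-receptor agonism.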

[2] = molecular target: Delta-type opioid receptor (Rattus norvegicus, UniProt P33533); assay: Inhibition of [3H]DPDPE binding to delta-Opioid receptor
Chain of Delta-type opioid receptor (Rattus norvegicus, UniProt P33533) (P33533 whole entry): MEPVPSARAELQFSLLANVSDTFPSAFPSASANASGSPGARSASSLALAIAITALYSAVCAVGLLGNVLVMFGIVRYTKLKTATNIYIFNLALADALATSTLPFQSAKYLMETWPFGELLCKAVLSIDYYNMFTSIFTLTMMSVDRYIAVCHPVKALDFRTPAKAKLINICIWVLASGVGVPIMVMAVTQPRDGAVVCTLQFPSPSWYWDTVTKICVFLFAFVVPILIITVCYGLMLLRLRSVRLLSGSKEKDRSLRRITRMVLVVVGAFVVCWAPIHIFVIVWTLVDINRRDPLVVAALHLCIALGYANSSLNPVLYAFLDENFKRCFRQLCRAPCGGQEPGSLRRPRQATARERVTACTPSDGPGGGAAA
In short: (§1)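 Synaptosomal membranes preincubated to remove endogenous opioids, washed, stored at -80 °C with protease inhibitor. μ sites labelled with [3H]DAMGO, δ with [3H]DPDPE; nonspecific binding set by 2 µM unlabelled peptide. Filtration on polyethylenimine-soaked GF/C filters, scintillation counting. Five to seven peptide doses in duplicate, several preparations. Ki by Cheng-Prusoff.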

[3] = molecular target: Mu-type opioid receptor (Rattus norvegicus, UniProt P33535); assay: Inhibition of [3H]DAMGO binding to mu-Opioid receptor; in short: as §1
Chain of Mu-type opioid receptor (Rattus norvegicus, UniProt P33535) (P33535 whole entry): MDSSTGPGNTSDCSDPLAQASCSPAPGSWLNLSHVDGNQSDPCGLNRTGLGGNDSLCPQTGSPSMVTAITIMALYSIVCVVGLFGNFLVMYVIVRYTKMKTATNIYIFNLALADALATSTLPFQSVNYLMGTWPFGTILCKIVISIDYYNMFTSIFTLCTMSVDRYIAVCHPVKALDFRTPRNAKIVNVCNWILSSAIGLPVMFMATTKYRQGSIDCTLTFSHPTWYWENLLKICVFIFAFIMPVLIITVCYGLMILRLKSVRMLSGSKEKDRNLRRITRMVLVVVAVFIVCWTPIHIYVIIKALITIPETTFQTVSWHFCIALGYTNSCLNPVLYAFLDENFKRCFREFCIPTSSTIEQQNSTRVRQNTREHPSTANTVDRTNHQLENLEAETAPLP

[4] = organism: Mus musculus; assay: Inhibition of electrically evoked contraction in mice by tail flick method; nd=None detected; assay type: functional, organism-based
[5] = molecular target: Delta-type opioid receptor (Mus musculus, UniProt P32300); assay: In vitro inhibition of opioid receptor delta using mouse vas deferens; assay type: tissue-based
Chain of Delta-type opioid receptor (Mus musculus, UniProt P32300) (P32300 whole entry): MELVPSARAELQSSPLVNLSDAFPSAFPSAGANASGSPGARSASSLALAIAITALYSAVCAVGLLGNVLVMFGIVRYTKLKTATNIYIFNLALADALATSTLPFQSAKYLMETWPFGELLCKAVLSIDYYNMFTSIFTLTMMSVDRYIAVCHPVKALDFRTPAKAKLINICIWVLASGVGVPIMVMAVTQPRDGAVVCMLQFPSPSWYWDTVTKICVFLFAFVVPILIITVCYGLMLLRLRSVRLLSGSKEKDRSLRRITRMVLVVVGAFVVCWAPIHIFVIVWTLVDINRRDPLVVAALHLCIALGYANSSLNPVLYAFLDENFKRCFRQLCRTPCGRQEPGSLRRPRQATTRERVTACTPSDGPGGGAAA

[6] = molecular target: Opioid receptors; mu & delta (Rattus norvegicus) (UniProt P33533+P33535); assay: Relative binding to delta and mu Opioid receptors (ratio of Ki); assay type: protein assay
Chain of Opioid receptors; mu & delta (Rattus norvegicus) (P33533 whole entry, looked up): as the sequence (P33533 whole entry) above
Chain of Opioid receptors; mu & delta (Rattus norvegicus) (P33535 whole entry, looked up): as the sequence (P33535 whole entry) above

`CC(C)c1cc(O)cc(C(C)C)c1C[C@H](N)C(=O)N1CCC[C@H]1C(=O)N[C@@H](Cc1ccccc1)C(=O)N[C@@H](Cc1ccccc1)C(N)=O` showed a pIC50 [1] of 6.52, a pKi [2] of 6.98 and a pKi [3] of 8.64. For the same compound, the inhibition [4] was “inactive”, the pIC50 [5] was < 5.00 and the Ratio [6] was 46.

With `CCc1cc(O)cc(C)c1C[C@H](N)C(=O)N1CCC[C@H]1C(=O)N[C@@H](Cc1ccccc1)C(=O)N[C@@H](Cc1ccccc1)C(N)=O` the pIC50 [1] was 9.21, the pKi [2] was 7.25 and the pKi [3] was 10.20. For the same compound, the pIC50 [5] was 8.97 and the Ratio [6] was 884.

`Cc1cc(O)cc(C(C)C)c1C[C@H](N)C(=O)N1CCC[C@H]1C(=O)N[C@@H](Cc1ccccc1)C(=O)N[C@@H](Cc1ccccc1)C(N)=O` gave a pIC50 [1] of 7.97, a pKi [2] of 6.72 and a pKi [3] of 9.82. It also gave a pIC50 [5] of 6.22 and a Ratio [6] of 1270.

Work on `Cc1cc(O)ccc1C[C@H](N)C(=O)N1CCC[C@H]1C(=O)N[C@@H](Cc1ccccc1)C(=O)N[C@@H](Cc1ccccc1)C(N)=O` yielded a pIC50 [1] of 9.03, a pKi [2] of 6.28 and a pKi [3] of 9.88. For the same compound, the pIC50 [5] was 7.54 and the Ratio [6] was 4000.

`CCc1cc(O)cc(CC)c1C[C@H](N)C(=O)N1CCC[C@H]1C(=O)N[C@@H](Cc1ccccc1)C(=O)N[C@@H](Cc1ccccc1)C(N)=O` gave a pIC50 [1] of 9.04, a pKi [2] of 7.16 and a pKi [3] of 10.08. The pIC50 [5] was 7.33 and the Ratio [6] was 830.

Compound `Cc1cc(O)c(C)c(C)c1C[C@H](N)C(=O)N1CCC[C@H]1C(=O)N[C@@H](Cc1ccccc1)C(=O)N[C@@H](Cc1ccccc1)C(N)=O` has a pIC50 [1] of 8.64, a pKi [2] of 6.23 and a pKi [3] of 9.95. It also gave a pIC50 [5] of 7.33 and a Ratio [6] of 5350.
